What was measured:
[1] = molecular target: T1, Adrenergic receptor alpha-1 (Rattus norvegicus, UniProt P15823+P23944+P43140); assay: Binding affinity against alpha-1 adrenergic receptor; assay type: protein assay
T1 sequence (P15823 whole entry): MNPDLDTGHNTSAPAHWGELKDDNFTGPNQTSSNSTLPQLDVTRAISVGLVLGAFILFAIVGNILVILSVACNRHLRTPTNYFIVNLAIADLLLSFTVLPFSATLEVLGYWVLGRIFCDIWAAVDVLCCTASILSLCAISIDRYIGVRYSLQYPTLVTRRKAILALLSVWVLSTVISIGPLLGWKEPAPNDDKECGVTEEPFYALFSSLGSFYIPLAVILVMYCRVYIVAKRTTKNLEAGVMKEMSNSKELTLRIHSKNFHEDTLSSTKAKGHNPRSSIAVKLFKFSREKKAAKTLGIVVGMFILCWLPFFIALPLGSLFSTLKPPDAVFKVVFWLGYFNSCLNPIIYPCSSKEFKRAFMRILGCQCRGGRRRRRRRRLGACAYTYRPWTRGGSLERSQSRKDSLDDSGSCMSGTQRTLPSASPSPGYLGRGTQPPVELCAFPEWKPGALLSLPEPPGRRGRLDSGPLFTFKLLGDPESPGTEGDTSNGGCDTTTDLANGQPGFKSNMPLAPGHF
T1 sequence (P23944 whole entry): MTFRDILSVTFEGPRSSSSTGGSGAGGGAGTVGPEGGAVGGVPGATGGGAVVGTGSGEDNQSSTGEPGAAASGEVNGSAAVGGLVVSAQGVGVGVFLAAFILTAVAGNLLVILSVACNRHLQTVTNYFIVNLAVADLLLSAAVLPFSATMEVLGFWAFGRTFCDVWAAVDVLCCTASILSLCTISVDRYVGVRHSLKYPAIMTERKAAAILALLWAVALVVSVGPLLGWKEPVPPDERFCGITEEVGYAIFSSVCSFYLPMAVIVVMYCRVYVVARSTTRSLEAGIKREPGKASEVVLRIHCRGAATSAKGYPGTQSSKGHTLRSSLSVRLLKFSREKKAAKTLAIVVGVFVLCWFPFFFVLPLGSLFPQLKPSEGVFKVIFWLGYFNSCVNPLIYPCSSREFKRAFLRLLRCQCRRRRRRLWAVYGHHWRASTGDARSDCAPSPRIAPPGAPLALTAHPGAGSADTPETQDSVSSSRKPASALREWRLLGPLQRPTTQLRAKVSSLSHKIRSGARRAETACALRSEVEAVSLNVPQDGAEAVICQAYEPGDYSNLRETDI
T1 sequence (P43140 whole entry): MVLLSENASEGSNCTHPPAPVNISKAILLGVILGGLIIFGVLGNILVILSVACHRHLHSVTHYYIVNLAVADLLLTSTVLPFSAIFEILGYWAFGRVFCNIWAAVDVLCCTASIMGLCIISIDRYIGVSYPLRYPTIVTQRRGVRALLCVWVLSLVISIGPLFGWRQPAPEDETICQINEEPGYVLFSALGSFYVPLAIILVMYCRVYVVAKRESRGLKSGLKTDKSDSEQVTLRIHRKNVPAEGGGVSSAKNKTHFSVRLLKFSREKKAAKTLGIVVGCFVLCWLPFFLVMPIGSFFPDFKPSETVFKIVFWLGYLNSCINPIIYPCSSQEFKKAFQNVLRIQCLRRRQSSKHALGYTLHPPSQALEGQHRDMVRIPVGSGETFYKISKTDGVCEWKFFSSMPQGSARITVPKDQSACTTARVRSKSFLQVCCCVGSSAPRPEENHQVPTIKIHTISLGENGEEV
Method in brief: (§1)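 Radioligand binding at α1 adrenergic receptors using [3H]prazosin in a standard binding assay.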

[2] = (§2) Therapeutic index is the ratio of IC50 value for Alpha-1 adrenergic receptor to that for NMDA.
Method in brief: (§3)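 Selectivity index calculated as α1 adrenergic potency ([3H]prazosin binding) divided by activity in the rat hippocampal culture glutamate-neurotoxicity model.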

Glutamate NMDA receptor = assay: N-methyl-D-aspartate glutamate receptor antagonistic activity in cell culture(CC)model; assay type: functional
Method in brief: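 Functional NMDA antagonism in rat hippocampal cell cultures. Read-out is protection of the cultured neurons against toxicity from extracellularly applied glutamate (the glutamate-induced hippocampal neurodegeneration model).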

[3] = molecular target: T1, Adrenergic receptor alpha-1; assay: Compound was tested for the binding affinity against Alpha-1 adrenergic receptor; assay type: protein assay; method in brief: as §1
[4] = test system: Alpha-1 adrenergic receptor versus NMDA receptor; assay: as §2; conditions: read-out: TI; method in brief: as §3
D(1A) dopamine receptor = D(1A) dopamine receptor (Mus musculus, UniProt Q61616); assay: Compound was tested for the binding affinity against dopamine receptor D1 by using [3H]-SCH- 23390 as radioligand
D(1A) dopamine receptor, sequence (Q61616 whole entry): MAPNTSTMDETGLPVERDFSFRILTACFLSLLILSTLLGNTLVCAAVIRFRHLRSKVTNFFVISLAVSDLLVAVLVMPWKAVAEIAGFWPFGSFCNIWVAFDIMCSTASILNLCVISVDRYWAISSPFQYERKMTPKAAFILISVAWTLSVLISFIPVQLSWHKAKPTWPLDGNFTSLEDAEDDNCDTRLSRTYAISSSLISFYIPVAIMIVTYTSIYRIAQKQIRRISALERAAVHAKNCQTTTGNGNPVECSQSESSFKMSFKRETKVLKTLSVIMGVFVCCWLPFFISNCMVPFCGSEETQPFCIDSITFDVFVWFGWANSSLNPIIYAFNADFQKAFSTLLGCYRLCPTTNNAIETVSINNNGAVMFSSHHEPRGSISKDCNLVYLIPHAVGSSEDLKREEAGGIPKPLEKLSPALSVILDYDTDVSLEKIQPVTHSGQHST

[5] = molecular target: T2, 5-hydroxytryptamine receptor 1A (Mus musculus, UniProt Q64264); assay: Compound was tested for the binding affinity against 5-hydroxytryptamine 1A receptor by using [3H]DPAT as radioligand
T2 sequence (Q64264 whole entry): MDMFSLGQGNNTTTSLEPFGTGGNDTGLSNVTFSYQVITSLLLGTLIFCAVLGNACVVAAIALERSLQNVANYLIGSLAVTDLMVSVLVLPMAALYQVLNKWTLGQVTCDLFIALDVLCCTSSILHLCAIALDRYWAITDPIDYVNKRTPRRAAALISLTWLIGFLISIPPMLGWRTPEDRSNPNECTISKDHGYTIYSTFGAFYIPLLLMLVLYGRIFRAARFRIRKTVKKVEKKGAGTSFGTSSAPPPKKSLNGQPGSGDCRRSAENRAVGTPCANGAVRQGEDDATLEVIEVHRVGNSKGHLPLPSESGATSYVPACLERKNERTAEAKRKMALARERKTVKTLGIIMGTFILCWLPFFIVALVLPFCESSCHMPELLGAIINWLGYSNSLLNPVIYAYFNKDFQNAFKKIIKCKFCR

[6] = molecular target: 5-hydroxytryptamine receptor 2A (Bos taurus, UniProt Q75Z89); assay: Compound was tested for the binding affinity against 5-hydroxytryptamine 2 receptor by using [3H]ketanserin as radioligand
5-hydroxytryptamine receptor 2A, sequence (Q75Z89 whole entry): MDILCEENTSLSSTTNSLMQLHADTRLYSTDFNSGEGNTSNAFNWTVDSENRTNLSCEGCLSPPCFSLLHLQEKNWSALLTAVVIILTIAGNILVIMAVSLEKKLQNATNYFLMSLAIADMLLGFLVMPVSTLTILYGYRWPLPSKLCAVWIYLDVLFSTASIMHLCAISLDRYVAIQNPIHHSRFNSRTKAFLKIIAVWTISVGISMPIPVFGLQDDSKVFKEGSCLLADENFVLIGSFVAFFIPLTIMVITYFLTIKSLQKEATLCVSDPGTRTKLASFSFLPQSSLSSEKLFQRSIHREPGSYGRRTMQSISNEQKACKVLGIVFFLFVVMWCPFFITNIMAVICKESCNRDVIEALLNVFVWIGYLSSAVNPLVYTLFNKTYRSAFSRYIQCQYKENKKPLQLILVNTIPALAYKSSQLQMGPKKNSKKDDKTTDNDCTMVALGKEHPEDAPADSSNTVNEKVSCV

Histamine H1 receptor = Histamine H1 receptor (Homo sapiens, UniProt P35367); assay: Compound was tested for the binding affinity against histamine H1 receptor by using [3H]mepyramine as radioligand
Histamine H1 receptor, sequence (P35367 whole entry): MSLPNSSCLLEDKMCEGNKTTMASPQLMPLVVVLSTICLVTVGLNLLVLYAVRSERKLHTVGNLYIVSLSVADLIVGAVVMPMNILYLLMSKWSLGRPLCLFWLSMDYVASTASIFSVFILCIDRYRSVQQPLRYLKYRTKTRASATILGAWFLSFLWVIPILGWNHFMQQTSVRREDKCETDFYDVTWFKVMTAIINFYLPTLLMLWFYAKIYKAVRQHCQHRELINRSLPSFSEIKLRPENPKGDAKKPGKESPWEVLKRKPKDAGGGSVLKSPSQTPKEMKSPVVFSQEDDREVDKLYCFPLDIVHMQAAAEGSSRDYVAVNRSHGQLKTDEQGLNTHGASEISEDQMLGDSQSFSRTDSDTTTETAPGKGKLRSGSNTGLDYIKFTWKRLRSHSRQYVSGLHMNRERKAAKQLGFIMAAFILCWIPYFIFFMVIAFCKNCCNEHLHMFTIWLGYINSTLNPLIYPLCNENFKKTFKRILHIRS

Mu-type opioid receptor = Mu-type opioid receptor (Homo sapiens, UniProt P35372); assay: Compound was tested for the binding affinity against opioid receptor mu by using [3H]naloxone as radioligand
Mu-type opioid receptor, sequence (P35372 whole entry): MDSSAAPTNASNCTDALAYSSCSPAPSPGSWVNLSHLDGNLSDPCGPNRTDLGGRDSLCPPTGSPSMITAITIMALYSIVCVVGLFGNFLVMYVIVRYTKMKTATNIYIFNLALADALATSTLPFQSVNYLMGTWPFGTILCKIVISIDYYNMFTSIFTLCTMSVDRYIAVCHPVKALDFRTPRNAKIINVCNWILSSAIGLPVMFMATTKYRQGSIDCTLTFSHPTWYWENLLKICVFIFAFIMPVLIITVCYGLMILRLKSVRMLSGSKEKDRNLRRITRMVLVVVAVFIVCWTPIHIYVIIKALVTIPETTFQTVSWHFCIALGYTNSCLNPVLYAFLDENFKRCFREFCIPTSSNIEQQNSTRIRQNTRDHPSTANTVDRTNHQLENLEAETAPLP

[7] = molecular target: Muscarinic acetylcholine receptor M3 (Rattus norvegicus, UniProt P08483); assay: Compound was tested for the binding affinity against muscarinic acetylcholine receptorby using [3H]QNB as radioligand
Muscarinic acetylcholine receptor M3, sequence (P08483 whole entry): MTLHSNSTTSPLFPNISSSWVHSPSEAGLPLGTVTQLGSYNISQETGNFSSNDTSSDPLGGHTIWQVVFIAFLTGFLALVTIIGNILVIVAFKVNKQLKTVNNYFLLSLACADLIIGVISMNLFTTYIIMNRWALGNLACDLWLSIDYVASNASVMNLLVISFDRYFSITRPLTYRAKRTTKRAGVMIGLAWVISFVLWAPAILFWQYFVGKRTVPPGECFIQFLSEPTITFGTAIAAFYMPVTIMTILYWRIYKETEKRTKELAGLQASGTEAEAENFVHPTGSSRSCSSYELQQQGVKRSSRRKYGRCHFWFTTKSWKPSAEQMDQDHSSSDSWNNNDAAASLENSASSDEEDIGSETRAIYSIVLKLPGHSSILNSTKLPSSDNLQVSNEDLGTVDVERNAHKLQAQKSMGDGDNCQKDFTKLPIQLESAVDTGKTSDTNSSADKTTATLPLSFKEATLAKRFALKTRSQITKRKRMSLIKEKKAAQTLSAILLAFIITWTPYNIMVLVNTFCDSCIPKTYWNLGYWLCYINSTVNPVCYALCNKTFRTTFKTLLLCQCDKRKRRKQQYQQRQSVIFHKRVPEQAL

D(2) dopamine receptor = D(2) dopamine receptor (Homo sapiens, UniProt P14416); assay: Compound was tested for the binding affinity against dopamine receptor D2 by using [3H]spiperone as radioligand
D(2) dopamine receptor, sequence (P14416 whole entry): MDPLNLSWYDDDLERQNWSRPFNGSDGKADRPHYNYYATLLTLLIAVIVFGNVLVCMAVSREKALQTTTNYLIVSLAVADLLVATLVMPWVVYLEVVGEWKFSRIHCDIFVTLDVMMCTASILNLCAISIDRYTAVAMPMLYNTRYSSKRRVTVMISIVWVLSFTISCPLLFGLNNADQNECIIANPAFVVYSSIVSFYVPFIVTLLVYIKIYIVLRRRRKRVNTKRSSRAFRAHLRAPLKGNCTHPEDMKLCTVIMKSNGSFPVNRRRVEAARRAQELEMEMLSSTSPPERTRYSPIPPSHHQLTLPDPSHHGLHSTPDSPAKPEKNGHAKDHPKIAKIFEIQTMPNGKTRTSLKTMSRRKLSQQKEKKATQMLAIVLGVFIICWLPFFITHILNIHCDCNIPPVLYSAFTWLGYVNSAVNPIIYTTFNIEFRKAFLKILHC

Compound	IC50 [1]	IC50 (Glutamate NMDA receptor)	selectivity ratio [4]	also measured
C[C@@H]([C@@H](O)c1ccc(O)cc1)N1CCC(Cc2ccccc2)CC1 (stereo in doubt; 18) [(S)-IFENPRODIL]	2.306 µM			TI [2]: 48
C[C@@H]([C@@H](O)c1ccc(O)cc1)N1CCCCC1	> 10 µM	> 10 µM		
C[C@@H]([C@@H](O)c1ccc(O)cc1)N1CCN(Cc2ccccc2)CC1		10 µM		IC50 [3]: 4.633 µM
CC(Cc1ccc(O)cc1)N1CCC(Cc2ccccc2)CC1 (stereo not given)	0.13 µM	0.153 µM	0.85	
CC(CO)N1CCC(Cc2ccccc2)CC1 (stereo not given)	> 10 µM	> 10 µM		
C[C@@H]([C@H](O)c1ccc(O)cc1)N1CCCCC1	> 10 µM	> 10 µM		
C[C@@H]([C@@H](O)c1ccc(F)cc1)N1CCC(Cc2ccccc2)CC1	2.566 µM	0.1 µM	25.6	
OC(CN1CCC(Cc2ccccc2)CC1)c1ccccc1 (stereo not given)	2.133 µM	5 µM	0.43	
C[C@@H]([C@H](O)c1ccccc1)N1CCC(Cc2ccccc2)CC1	0.573 µM		0.28	
C[C@@H]([C@@H](O)c1ccc(O)cc1)N1CCC(Cc2ccccc2)CC1 (stereo in doubt; 19) [(S)-IFENPRODIL]	0.629 µM			
CCCC1CCN([C@@H](C)[C@@H](O)c2ccc(O)cc2)CC1	2.867 µM	6.3 µM	0.61	
C[C@@H]([C@H](O)c1ccc(O)cc1)N1CCC(Cc2ccccc2)CC1 [(R,S)-IFENPRODIL]	0.135 µM			
CC(C(O)c1ccc(O)cc1)N1CCC(Cc2ccccc2)CC1 (stereo not given) [IFENPRODIL]				IC50 (D(1A) dopamine receptor): > 1 µM; IC50 [5]: 0.238 µM; IC50 [6]: 0.61 µM; IC50 [3]: 0.1 µM; IC50 (Histamine H1 receptor): 1 µM; IC50 (Mu-type opioid receptor): > 1 µM; IC50 [7]: > 1 µM; IC50 (D(2) dopamine receptor): > 1 µM
C[C@@H]([C@@H](O)c1ccccc1)N1CCC(Cc2ccccc2)CC1	3.4 µM	3.7 µM	0.92	
c1ccc(CCN2CCC(Cc3ccccc3)CC2)cc1	0.347 µM	0.29 µM	1.19	
C[C@@H]([C@@H](O)c1ccc(O)cc1)N1CCC(Cc2ccccc2)CC1 (stereo in doubt; 2) [(S)-IFENPRODIL]				IC50 [3]: 0.843 µM
C[C@@H]([C@H](O)c1ccc(F)cc1)N1CCC(Cc2ccccc2)CC1	0.22 µM		0.94	
C[C@@H]([C@@H](O)c1ccc(O)cc1)N1CCN(C(=O)c2ccccc2)CC1	> 10 µM	> 10 µM		
